Legend:
MAO-B = biological target: T1, MAO-B (Rattus norvegicus, UniProt P19643); assay: Inhibition of MAO-B in rat forebrain using [14C]PEA as substrate at 30 uM incubated for 20 mins prior to substrate addition measured after 10 mins by liquid scintillation counting analysis; type: tissue-based; conditions: probe [14C]PEA
T1 sequence (P19643 whole entry): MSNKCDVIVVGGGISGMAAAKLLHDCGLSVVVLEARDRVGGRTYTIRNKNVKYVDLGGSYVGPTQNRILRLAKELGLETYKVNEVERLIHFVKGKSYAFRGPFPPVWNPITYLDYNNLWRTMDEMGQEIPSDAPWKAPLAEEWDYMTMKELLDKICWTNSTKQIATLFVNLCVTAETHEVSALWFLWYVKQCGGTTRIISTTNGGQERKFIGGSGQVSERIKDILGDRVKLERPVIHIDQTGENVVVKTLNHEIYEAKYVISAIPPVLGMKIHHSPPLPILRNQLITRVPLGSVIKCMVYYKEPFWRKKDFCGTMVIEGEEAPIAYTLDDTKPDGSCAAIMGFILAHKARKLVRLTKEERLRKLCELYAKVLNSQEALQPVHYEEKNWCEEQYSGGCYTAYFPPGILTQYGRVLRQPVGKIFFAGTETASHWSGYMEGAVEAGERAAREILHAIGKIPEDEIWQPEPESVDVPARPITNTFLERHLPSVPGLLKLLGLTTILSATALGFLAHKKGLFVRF

Staphylococcus aureus [1] = assay: Antibacterial activity against methicillin-resistant Staphylococcus aureus SR3637 assessed as growth inhibition by broth microdilution method; type: functional
Cytochrome P450 1A2 = biological target: T2, Cytochrome P450 1A2 (Homo sapiens, UniProt P05177); assay: Inhibition of CYP1A2 in human liver microsomes assessed as ethoxyresorufin O-deethylation after 20 mins by fluorescence plate reader analysis; type: ADME, Microsome
T2 sequence (P05177 whole entry): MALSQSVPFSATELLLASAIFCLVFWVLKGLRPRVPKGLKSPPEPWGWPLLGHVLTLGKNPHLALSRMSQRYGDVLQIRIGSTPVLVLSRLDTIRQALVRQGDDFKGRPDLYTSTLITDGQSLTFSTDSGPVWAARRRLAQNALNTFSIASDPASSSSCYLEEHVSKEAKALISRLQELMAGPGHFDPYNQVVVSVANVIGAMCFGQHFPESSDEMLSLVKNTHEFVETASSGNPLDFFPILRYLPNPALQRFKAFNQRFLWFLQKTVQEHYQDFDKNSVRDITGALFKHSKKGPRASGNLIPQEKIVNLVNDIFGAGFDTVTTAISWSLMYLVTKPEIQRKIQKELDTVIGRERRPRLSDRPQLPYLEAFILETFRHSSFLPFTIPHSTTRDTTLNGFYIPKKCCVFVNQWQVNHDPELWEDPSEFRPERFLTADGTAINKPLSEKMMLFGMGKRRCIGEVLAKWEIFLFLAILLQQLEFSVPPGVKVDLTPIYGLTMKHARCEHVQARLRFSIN

Moraxella catarrhalis = assay: Antibacterial activity against Moraxella catarrhalis SR26840 clinical isolate assessed as growth inhibition by broth microdilution method; type: functional
Haemophilus influenzae = assay: Antibacterial activity against Haemophilus influenzae SR27914 clinical isolate assessed as growth inhibition by broth microdilution method; type: functional
MAO-A = biological target: T3, MAO-A (Rattus norvegicus, UniProt P21396); assay: Inhibition of MAO-A in rat forebrain using [14C]5-HT as substrate at 30 uM incubated for 20 mins prior to substrate addition measured after 5 mins by liquid scintillation counting analysis; type: tissue-based; conditions: probe [14C]5-HT
T3 sequence (P21396 whole entry): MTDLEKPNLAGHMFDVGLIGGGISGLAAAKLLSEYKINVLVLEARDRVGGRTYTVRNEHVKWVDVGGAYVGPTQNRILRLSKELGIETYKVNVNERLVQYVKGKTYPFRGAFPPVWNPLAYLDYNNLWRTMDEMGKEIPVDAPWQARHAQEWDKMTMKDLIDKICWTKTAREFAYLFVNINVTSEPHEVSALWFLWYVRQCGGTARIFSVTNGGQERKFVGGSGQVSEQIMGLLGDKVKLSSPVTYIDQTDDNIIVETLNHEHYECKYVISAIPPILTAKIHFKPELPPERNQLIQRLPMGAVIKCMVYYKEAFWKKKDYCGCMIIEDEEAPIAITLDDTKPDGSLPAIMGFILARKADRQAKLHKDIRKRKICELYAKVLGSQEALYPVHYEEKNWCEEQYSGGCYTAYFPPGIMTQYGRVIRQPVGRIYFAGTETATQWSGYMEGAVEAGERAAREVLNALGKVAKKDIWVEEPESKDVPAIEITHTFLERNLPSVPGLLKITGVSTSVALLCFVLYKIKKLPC

Staphylococcus aureus [2] = assay: Antibacterial activity against linezolid-resistant Staphylococcus aureus NRS271 assessed as growth inhibition by broth microdilution method; type: functional
Staphylococcus aureus [3] = assay: Potency index, ratio of linezolid ED50 to compound ED50 for methicillin-resistant Staphylococcus aureus SR3637 infected in iv dosed JCL/ICR mouse systemic infection model; type: functional
Cytochrome P450 2C9 = Cytochrome P450 2C9 (Homo sapiens, UniProt P11712); assay: Inhibition of CYP2C9 in human liver microsomes assessed as tolbutamide hydroxylation after 20 mins by LC/MS/MS analysis; type: ADME, Microsome
Cytochrome P450 2C9, sequence (P11712 whole entry): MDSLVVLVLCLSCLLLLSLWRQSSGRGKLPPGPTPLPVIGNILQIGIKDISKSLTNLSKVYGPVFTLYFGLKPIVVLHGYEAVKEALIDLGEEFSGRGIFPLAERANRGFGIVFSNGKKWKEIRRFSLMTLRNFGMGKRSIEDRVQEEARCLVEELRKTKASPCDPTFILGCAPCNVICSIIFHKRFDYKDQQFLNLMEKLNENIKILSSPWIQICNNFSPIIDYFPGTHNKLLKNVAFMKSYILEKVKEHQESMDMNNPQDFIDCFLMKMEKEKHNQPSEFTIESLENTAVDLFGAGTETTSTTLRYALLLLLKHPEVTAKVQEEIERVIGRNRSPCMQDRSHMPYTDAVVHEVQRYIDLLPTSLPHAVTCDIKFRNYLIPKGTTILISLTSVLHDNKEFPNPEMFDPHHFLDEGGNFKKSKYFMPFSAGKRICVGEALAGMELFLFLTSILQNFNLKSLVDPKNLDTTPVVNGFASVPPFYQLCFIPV

Staphylococcus aureus [4] = assay: Antibacterial activity against methicillin-resistant Staphylococcus aureus SR3637 infected in JCL/ICR mouse systemic infection model assessed as mortality administered as iv measured over 7 days; type: functional; conditions: 168 h
Method in brief: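 Lethal systemic infection model in mice; test agents were given intravenously.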

Cytochrome P450 3A4 = Cytochrome P450 3A4 (Homo sapiens, UniProt P08684); assay: Inhibition of CYP3A4 in human liver microsomes assessed as terfenadine hydroxylation after 20 mins by LC/MS/MS analysis; type: ADME, Microsome
Cytochrome P450 3A4, sequence (P08684 whole entry): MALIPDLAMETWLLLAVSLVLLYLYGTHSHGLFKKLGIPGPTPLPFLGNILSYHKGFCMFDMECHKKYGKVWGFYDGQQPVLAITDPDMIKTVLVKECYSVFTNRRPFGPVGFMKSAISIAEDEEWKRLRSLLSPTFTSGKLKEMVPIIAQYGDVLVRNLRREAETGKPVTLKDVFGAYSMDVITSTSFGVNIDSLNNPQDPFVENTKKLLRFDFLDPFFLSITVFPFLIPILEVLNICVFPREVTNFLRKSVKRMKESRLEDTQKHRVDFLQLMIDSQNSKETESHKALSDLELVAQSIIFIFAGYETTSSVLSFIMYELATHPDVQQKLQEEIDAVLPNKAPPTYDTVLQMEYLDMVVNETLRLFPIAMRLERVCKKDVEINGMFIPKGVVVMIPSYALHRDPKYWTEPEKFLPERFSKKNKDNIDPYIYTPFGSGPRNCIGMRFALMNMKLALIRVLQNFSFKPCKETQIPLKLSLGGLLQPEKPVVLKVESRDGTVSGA

Staphylococcus aureus [5] = assay: Antibacterial activity against Staphylococcus aureus SR20549 clinical isolate assessed as growth inhibition by broth microdilution method; type: functional
Enterococcus faecalis = assay: Antibacterial activity against Enterococcus faecalis SR1004 clinical isolate assessed as growth inhibition by broth microdilution method; type: functional
Staphylococcus aureus [6] = assay: Antibacterial activity against Staphylococcus aureus Smith assessed as growth inhibition by broth microdilution method; type: functional
Streptococcus pneumoniae = assay: Antibacterial activity against Streptococcus pneumoniae SR26207 clinical isolate assessed as growth inhibition by broth microdilution method; type: functional
Enterococcus faecium = assay: Antibacterial activity against Enterococcus faecium SR7940 clinical isolate assessed as growth inhibition by broth microdilution method; type: functional
Cytochrome P450 2D6 = Cytochrome P450 2D6 (Homo sapiens, UniProt P10635); assay: Inhibition of CYP2D6 in human liver microsomes assessed as dextromethorphan O-demethylation after 20 mins by LC/MS/MS analysis; type: ADME, Microsome
Cytochrome P450 2D6, sequence (P10635 whole entry): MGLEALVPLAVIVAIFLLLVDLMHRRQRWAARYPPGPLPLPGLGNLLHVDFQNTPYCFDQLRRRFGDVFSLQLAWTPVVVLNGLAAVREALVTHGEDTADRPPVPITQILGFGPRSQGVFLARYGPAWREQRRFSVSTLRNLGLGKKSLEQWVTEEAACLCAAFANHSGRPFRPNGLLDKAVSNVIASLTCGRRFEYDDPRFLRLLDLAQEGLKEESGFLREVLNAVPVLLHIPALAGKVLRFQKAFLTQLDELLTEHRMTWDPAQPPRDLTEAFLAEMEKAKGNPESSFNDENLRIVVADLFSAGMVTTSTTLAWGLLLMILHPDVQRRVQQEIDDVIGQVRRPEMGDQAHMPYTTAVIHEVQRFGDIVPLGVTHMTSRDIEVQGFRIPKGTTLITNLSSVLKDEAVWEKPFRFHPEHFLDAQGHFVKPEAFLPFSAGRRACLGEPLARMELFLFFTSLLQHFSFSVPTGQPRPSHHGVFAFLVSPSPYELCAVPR

COC(=S)NC[C@H]1CN(c2ccc(N3CCNN(C(=O)C(F)F)CC3)c(F)c2)C(=O)O1
inhibition at 10 min, 30 µM (MAO-B): 0.1%
MIC (Staphylococcus aureus [1]): 0.25 µg/mL
IC50 (Cytochrome P450 1A2): > 20 µM
MIC (Moraxella catarrhalis): 2 µg/mL
MIC (Haemophilus influenzae): 4 µg/mL
inhibition at 5 min, 30 µM (MAO-A): 9.2%
MIC (Staphylococcus aureus [2]): 4 µg/mL
Ratio ED50 (Staphylococcus aureus [3]): 3
IC50 (Cytochrome P450 2C9): > 20 µM
ED50 (Staphylococcus aureus [4]): 0.77 mg/kg
IC50 (Cytochrome P450 3A4): > 20 µM
MIC (Staphylococcus aureus [5]): 0.125 µg/mL
MIC (Enterococcus faecalis): 0.25 µg/mL
MIC (Staphylococcus aureus [6]): 0.5 µg/mL
MIC (Streptococcus pneumoniae): 0.063 µg/mL
MIC (Enterococcus faecium): 0.25 µg/mL
IC50 (Cytochrome P450 2D6): > 20 µM

From ChEMBL document CHEMBL2434863, “Synthesis and in vitro/in vivo antibacterial activity of oxazolidinones having thiocarbamate at C-5 on the A-ring and an amide- or urea-substituted [1,2,5]triazepane or [1,2,5]oxadiazepane as the C-ring” (Eur J Med Chem, 2013)
